HGIII-sPLA2 inh – Inhibits HGIII-sPLA2 liposome hydrolysis, primary screen; Q9NZ20; QFRET BODIPY PC-A2 liposome hydrolysis, fluorescence; inhibition, % at 12.2 µM; 370,000 compounds, 0.56% hits;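 active = inhibition above mean plus 3 SD of compounds lying within the high and low control bounds, cut at about 19% in these data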
MC4R barr agon – agonists of human melanocortin 4 receptor (MC4R) beta-arrestin; U2OS MC4R beta-arrestin complementation, luminescence; percent of melanotan II response, DMSO zero; activation, % at 8.9 µM; 360,000 compounds, 0.98% hits; AID 540308;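 active = activation above a per-plate cutoff, the mean activation of sample wells on that plate plus 3 SD, cut at about 8% in these data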
Bfl-1 A1 inh – inhibitors of the anti-apoptotic protein A1, read as caspase activation | 330,000 compounds, 0.066% hits | MEF A1-2A-BIM cells, Caspase-Glo 3/7 luminescence, 3 h; percent of clofoctol response, vehicle zero | caspase activation, % (test concentration not listed) | AID 2462;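 active = over half of replicate activation scores above 10%, or exactly half above 10 with the replicate mean above 10; inconclusive = replicate mean below 10 yet half the replicates above 10; inactive = over half of replicates below 10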
MC4R antag cAMP – human MC4R antagonism in cAMP assay; P32245; MC4R-expressing cells, MTII-stimulated cAMP, LANCE TR-FRET; inhibition, % at 6.5 µM; 360,000 compounds, 0.48% hits;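 active = inhibition above its plate's cutoff, the mean of tested wells on that plate plus 3 SD, cut at about 29% in these data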
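System: U2OS cells stably expressing human melanocortin 4 receptor (MC4R). Reagent: Melanotan II challenge after compound preincubation. Doses: 6.5 µM. Times: 30-min compound, 1-h challenge, 1-h detection, room temperature. Measured by: TR-FRET with Eu-cAMP and labeled anti-cAMP, 671 nm. Replicates: singlicate.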
Exocytosis inh – blocks lytic granule exocytosis; TALL-104 LAMP-1 surface exposure, flow cytometry; cells stimulated with thapsigargin and PMA; inhibition, % at 10 µM; 360,000 compounds, 0.66% hits; AID 651702;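 active = inhibition above about 55%, limit read from the data; inconclusive = no clear call, values can overlap the other calls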
NTR1 ag – agonists of human neurotensin receptor NTR1 | AID 493036 | 330,000 compounds, 0.17% hits | activation, % at 20 µM | P30989 | NTR1-U2OS beta-arrestin-GFP spot imaging, agonist mode;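 active = activation at or above 40% of the spot to cytoplasm intensity ratio, with at least 20 cells analyzed; inconclusive = wells under 20 cells, flagged as cytotoxic or low count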
Target sequence (P30989 whole entry, looked up): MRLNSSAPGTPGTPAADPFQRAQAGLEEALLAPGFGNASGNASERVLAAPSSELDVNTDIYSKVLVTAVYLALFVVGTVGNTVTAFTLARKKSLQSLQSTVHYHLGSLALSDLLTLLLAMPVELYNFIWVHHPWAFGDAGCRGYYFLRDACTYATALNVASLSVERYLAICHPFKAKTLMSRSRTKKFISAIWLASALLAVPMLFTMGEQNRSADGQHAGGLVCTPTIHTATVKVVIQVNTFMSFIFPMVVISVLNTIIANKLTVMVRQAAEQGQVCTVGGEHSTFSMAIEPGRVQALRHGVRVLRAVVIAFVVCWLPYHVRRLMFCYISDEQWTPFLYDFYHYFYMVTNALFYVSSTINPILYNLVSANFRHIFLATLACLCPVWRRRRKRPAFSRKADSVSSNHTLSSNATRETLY
sPLA2 confirm – human GIII-sPLA2 inhibition, confirmation. shares compounds with HGIII-sPLA2 inh. recombinant hGIII-sPLA2, BODIPY PC-A2 QFRET fluorescence. inhibition, % at 12.2 µM. 2,000 compounds, 34% hits. AID 743280;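 active = mean inhibition across triplicates above the hit cutoff set in the earlier primary screen, cut at about 19% in these data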
535nm interf – 535nm fluorescence interference, HGIII-sPLA2 counter-screen. 2,000 compounds, 8.5% hits. BODIPY FL product fluorescence interference, QFRET. inhibition, % at 12.2 µM. shares compounds with HGIII-sPLA2 inh. AID 743282;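 active = average inhibition above the solvent-only control mean plus 3 SD, cut at about 6% in these data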
BODIPY interf DR – 535nm optical interference dose response, HGIII-sPLA2 counter-screen. shares compounds with HGIII-sPLA2 inh. BODIPY FL product fluorescence interference, cell-free. IC50, µM. 240 tested, under 10 active. AID 743455;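 active = IC50 at or below 10 µM; inactive = IC50 above 10 µM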
Hits are given with their value; 0 = inactive; ? = inconclusive; - = not tested or not shown. Shown are actives, neighbours in structure and some others; about 2.5% of the full set was active somewhere.

SMILES	HGIII-sPLA2 inh	MC4R barr agon	Bfl-1 A1 inh	MC4R antag cAMP	Exocytosis inh	NTR1 ag	sPLA2 confirm	535nm interf	others
Cc1cnc(NC(=O)C2C(=O)c3ccccc3S(=O)(=O)N2C)s1 (stereo unspecified)	0	0	-	0	0	0	-	-
Cc1cc(OCC(=O)N2CCN(c3cccc(Cl)c3)CC2)c2c(C)c(C)c(=O)oc2c1	0	0	0	0	0	0	-	-
O=C(O)C1Nc2c(Cl)cc(Cl)c(Cl)c2C2C=CCC12 (stereo unspecified)	0	0	0	0	0	-	-	-
CC(C)C1Nc2c(O)cc(Cl)c([N+](=O)[O-])c2C2C=CCC21 (stereo unspecified)	19	0	-	0	0	-	0	10
COCCCNC(=S)N/N=C/c1ccc2c(c1)OCO2	24	0	0	0	0	0	0	0
CCC[C@H]1[C@@H](NC(=O)c2cccc(Cl)c2)CC[C@@]23CCCN2C(=O)CCC[C@@H]13	0	-	-	-	-	-	-	-
CC(C)NC(=S)N/N=C/c1ccc2c(c1)OCCO2	19	0	0	0	0	0	0	0
CCn1c(-c2csc(C(C)C)c2)n[nH]c1=S	22	0	0	0	0	0	29	0	BODIPY interf DR=0
O=C(Nc1nc(-c2ccccc2)cs1)c1ccco1	0	0	0	0	0	0	-	-
CCOC(=O)N1CCN(C(=O)CSc2nc(CC)nc3c2c(=O)n(C)c(=O)n3C)CC1	21	0	0	0	0	0	0	0
O=C(NNC(=O)C1CCN(S(=O)(=O)c2ccc(Cl)cc2)CC1)c1ccccc1O	20.6	0	0	0	0	0	0	0
Cc1cc(-c2nn3c(-c4ccccc4)nnc3s2)c2ccccc2n1	0	0	0	0	0	0	-	-
COc1ccc2c(c1)OC[C@H]1[C@H]2N2C(=O)c3cc(OC)ccc3NC(=O)[C@@]2(C)[C@H]1c1ccccc1	37.3	0	0	0	0	0	27.2	0
COc1ccc(-c2csc(C3=C(O)CN(Cc4ccc(S(N)(=O)=O)cc4)C3=N)n2)cc1OC	0	0	0	0	0	0	-	-
CC(Oc1ccc(Cl)cc1)C(=O)NNC(=S)NC(=O)c1ccco1 (stereo unspecified)	27.9	0	0	0	0	0	36.1	0	BODIPY interf DR=0
CC(C)Oc1ccc(CSC(=N)N)cc1	29	0	0	0	0	0	0	0
CCOC(=O)[C@]12CCCC3=C1N(CCC3)C(=O)[C@@H](CC(=O)NCCCN1CCCC1=O)C2	0	-	-	-	-	-	-	-
CCOc1ccc(NC(=O)c2ccc(CN3CCc4ccccc4C3)cc2)cc1	0	0	0	0	0	0	-	-
CSc1nnc(NC(=O)c2nc(S(=O)(=O)Cc3ccccc3)ncc2Cl)s1	0	0	-	0	0	0	-	-
COc1ccc(-c2oc3ccc(N4CCOCC4)cc3c2C#Cc2ccc(N)cc2)cc1	0	0	0	0	0	0	-	-
CC1Sc2ccccc2N(Cc2ccc(OC(F)(F)F)cc2)C1=O (stereo unspecified)	0	0	-	0	0	-	-	-
COc1cc(CN2CCC(Cc3ccccc3)CC2)cc([N+](=O)[O-])c1O	0	0	0	0	0	0	-	-
Cc1csc(NC(=S)NC(=O)c2ccccc2)n1	21	0	0	0	0	0	32	0	BODIPY interf DR=0
Cc1ccc(Cc2c(-c3ccco3)nc3c(C)cc(Br)cn23)cc1	0	-	-	-	0	-	-	-
O=C(CCc1nnc(-c2ccccc2)o1)NC1CCCCC1	19	0	0	0	0	0	0	0
CC(C)=CCC/C(C)=C/CN1C(=O)N(c2ccc(F)cc2)[C@H]2C[C@@H](c3ccccc3)[C@@H](C)[C@@H](C(=O)N3CCOCC3)C[C@H]21	0	-	-	-	-	-	-	-
CN(c1ccccc1)c1cc(=O)[nH]c(=O)[nH]1	27.5	0	0	0	0	0	0	0
COc1ccc(/C=C(\C#N)c2nc3ccc(C)cc3[nH]2)cc1Oc1ccc(C(F)(F)F)cc1[N+](=O)[O-]	19.7	0	0	0	0	0	0	0
C=CCCC1CN(Cc2ccc(OC)cc2)S(=O)(=O)c2c(NCc3cc(OC)c(OC)c(OC)c3)cccc2O1 (stereo unspecified)	0	-	-	-	-	-	-	-
CCc1ccc(Nc2nc(N)nc(CSc3nc4ccccc4s3)n2)cc1	24	0	0	0	0	0	0	0

Compound activity deposited in PubChem BioAssay by several laboratories.
